{
  "source": "paper PMC11929782",
  "about": "(Scientific Reports, 2025)",
  "key": {"IL17RC": {"target": "T1, IL17RC (Homo sapiens, UniProt Q8NAC3)", "T1 sequence (Q8NAC3 21-791)": "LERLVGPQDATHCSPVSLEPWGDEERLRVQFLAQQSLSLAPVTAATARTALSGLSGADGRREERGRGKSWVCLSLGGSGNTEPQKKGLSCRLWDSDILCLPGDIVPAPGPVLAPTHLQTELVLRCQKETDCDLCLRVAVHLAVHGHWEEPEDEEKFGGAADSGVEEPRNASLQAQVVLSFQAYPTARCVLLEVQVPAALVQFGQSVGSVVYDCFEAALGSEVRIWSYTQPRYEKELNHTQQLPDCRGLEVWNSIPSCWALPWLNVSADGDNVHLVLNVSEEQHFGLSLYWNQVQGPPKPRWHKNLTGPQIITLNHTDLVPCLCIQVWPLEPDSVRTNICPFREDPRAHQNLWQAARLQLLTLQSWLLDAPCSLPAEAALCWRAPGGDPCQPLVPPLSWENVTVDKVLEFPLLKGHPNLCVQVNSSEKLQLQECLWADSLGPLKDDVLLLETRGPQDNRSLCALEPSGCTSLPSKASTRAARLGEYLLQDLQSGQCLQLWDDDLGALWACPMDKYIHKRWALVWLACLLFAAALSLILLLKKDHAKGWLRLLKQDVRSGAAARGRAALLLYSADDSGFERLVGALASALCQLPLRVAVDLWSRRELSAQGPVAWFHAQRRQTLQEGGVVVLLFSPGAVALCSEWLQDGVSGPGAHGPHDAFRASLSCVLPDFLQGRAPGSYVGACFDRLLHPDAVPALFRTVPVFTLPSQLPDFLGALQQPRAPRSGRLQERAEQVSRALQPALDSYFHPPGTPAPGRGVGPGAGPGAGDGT", "experiment": "ELISA binding assay, IL17RC", "conditions": "read at 450 nm"}, "THP-1 cells": {"system": "THP-1 cells", "experiment": "Cytotoxicity, CCK-8 assay", "assay_type": "cell-based, human", "conditions": "THP-1, normal and IL17RA-deficient cells, varying concentrations, 24 h", "procedure,_shortened": "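THP-1 cells were cultured in RPMI1640 (0.05 mM β-mercaptoethanol, 10% FBS). They were made into M1 macrophages with 100 ng/ml PMA for 120 h, then 1 µg/ml LPS plus 20 ng/ml IFNγ for 24 h. IL17RA was knocked down by siRNA, with cells harvested at 48 h. Normal and knockdown cells (1 × 10⁴ cells/ml) received test compound at varied concentrations for 24 h. CCK-8 for 4 h; A450. Mean ± SEM, ≥3 independent experiments.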"}, "IL17A": {"target": "IL17A (Homo sapiens, UniProt Q16552)", "sequence (Q16552 24-155, species assumed)": "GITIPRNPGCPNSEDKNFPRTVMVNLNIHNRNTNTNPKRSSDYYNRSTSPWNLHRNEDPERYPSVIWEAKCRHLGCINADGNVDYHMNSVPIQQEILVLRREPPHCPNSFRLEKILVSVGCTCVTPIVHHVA", "experiment": "ELISA binding assay, IL17A", "conditions": "read at 450 nm"}, "RAW264.7 cells": {"system": "RAW264.7 cells", "experiment": "Cytotoxicity, CCK-8 assay", "assay_type": "cell-based, murine", "conditions": "RAW264.7, normal and IL17RA-deficient cells, varying concentrations, 24 h", "procedure,_shortened": "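RAW264.7 cells were cultured in RPMI1640 (0.05 mM β-mercaptoethanol, 10% FBS) and polarized to M1 with 1 µg/ml LPS plus 20 ng/ml IFNγ for 24 h. IL17RA was knocked down by siRNA transfection, with cells harvested at 48 h. Normal and knockdown cells (1 × 10⁴ cells/ml) were treated 24 h with varied test compound concentrations. CCK-8 was added for 4 h, then absorbance read at 450 nm. Mean ± SEM, ≥3 independent experiments.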"}, "HaCaT cells": {"system": "HaCaT cells", "experiment": "Cytotoxicity, CCK-8 assay", "assay_type": "cell-based, human", "conditions": "normal and IL17RA-deficient cells, varying concentrations, 24 h", "procedure,_shortened": "(§1)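 HaCaT and NIH3T3 cells were grown in DMEM with 10% FBS at 37 °C and 5% CO2. IL17RA was knocked down with siRNA and Lipofectamine 2000, and cells were harvested 48 h post-transfection. Normal and knockdown cells were seeded at 1 × 10⁴ cells/ml and exposed to a range of test compound concentrations for 24 h. CCK-8 was added for 4 h and absorbance read at 450 nm. Mean ± SEM, ≥3 independent experiments.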"}, "NIH3T3 cells": {"system": "NIH3T3 cells", "experiment": "Cytotoxicity, CCK-8 assay", "assay_type": "cell-based, murine", "conditions": "NIH3T3, normal and IL17RA-deficient cells, varying concentrations, 24 h", "procedure,_shortened": "as §1"}, "IL17F": {"target": "T2, IL17F (Homo sapiens, UniProt Q96PD4)", "T2 sequence (Q96PD4 31-163)": "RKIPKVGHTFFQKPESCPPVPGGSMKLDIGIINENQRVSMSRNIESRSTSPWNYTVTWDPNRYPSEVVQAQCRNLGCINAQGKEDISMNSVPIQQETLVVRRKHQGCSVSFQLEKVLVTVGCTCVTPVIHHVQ", "experiment": "ELISA binding assay, IL17F", "conditions": "read at 450 nm"}, "[1]": {"conditions": "patients, long-term studies; cited from earlier work"}, "Human IL17RA protein [2]": {"target": "T3, Human IL17RA protein (human, UniProt Q96F46 33-320)", "experiment": "MST"}, "Human IL17RA protein [3]": {"target": "T3, Human IL17RA protein", "experiment": "SPR"}},
  "note": "Ends that are not written are not given here.",
  "data": [
    {"molecule": "ASPVIYHL-NH2 [AL-8(0)]", "values": [
      {"measurement": "EC50 for binding to IL17RC", "setting": "IL17RC", "result": "no measurable"},
      {"measurement": "Cytotoxicity (cell viability, CCK-8)", "setting": "THP-1 cells", "result": "not directly cytotoxic"},
      {"measurement": "EC50 for binding to IL17A", "setting": "IL17A", "result": "no measurable"},
      {"measurement": "Cytotoxicity (cell viability, CCK-8)", "setting": "RAW264.7 cells", "result": "not directly cytotoxic"},
      {"measurement": "Cytotoxicity (cell viability, CCK-8)", "setting": "HaCaT cells", "result": "not directly cytotoxic"},
      {"measurement": "Cytotoxicity (cell viability, CCK-8)", "setting": "NIH3T3 cells", "result": "not directly cytotoxic"},
      {"measurement": "EC50 for binding to IL17F", "setting": "IL17F", "result": "no measurable"}
    ]},
    {"molecule": "Ixekizumab", "values": [
      {"measurement": "Immunogenicity", "setting": "[1]", "result": "variable immunogenicity"}
    ]},
    {"molecule": "Secukinumab", "values": [
      {"measurement": "ADA incidence rate", "setting": "[1]", "result": "< 1", "unit": "%"}
    ]},
    {"molecule": "ASPVIYHL-NH2", "note": "[AL-8(0)]", "values": [
      {"measurement": "Kd", "setting": "Human IL17RA protein [2]", "result": 89, "unit": "nM"},
      {"measurement": "Kd", "setting": "Human IL17RA protein [3]", "result": 83, "unit": "nM"}
    ]}
  ]
}
